From PMC11348385 (RSC Advances, 2024)
Values joined by “and” are separate entries in the source; they are usually repeats but may differ in a detail not shown here. Identical values can stand only once.

Tests used:
[1] = target: VEGFR-2 (Homo sapiens, UniProt P35968); test: In vitro VEGFR-2 kinase assay; assay type: biochemical
[2] = tested on: HepG2 cell line; test: MTT colorimetric cytotoxicity assay, HepG2; assay type: cell-based, human; conditions: for IC50: Homo sapiens, HepG2, 72 h, read-out: IC50 HepG2; for Selectivity index: folds toxic in HepG2 than in VERO cells: VERO vs HepG2; for selectivity class against HepG2: high SI ≥ 5, moderate SI > 2, low SI < 2, vs VERO
[3] = tested on: MCF-7 cell line; test: MTT colorimetric cytotoxicity assay, MCF-7; assay type: cell-based, human; conditions: for IC50: Homo sapiens, MCF7, 72 h, read-out: IC50 MCF-7; for Selectivity index: folds more toxic regarding MCF-7 than VERO cells: VERO vs MCF-7; for selectivity class against MCF-7: high SI ≥ 5, moderate SI > 2, low SI < 2, vs VERO
[4] = tested on: BAX; test: BAX expression level in MCF-7 cells; assay type: cell-based, human; conditions: MCF-7, IC50 of 4b
In short: (§1)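 Test compound given to MCF-7 cells for 24 h; Bax and Bcl-2 expression levels then determined. Each is expressed as fold change versus untreated control cells, and the Bax/Bcl-2 ratio is calculated from these fold changes.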

[5] = tested on: Bcl-2; test: Bcl-2 expression level in MCF-7 cells; assay type: cell-based, human; conditions: MCF-7, IC50 of 4b, 24 h, mean ± SEM
[6] = tested on: MCF-7 cells; test: Annexin V / propidium iodide double staining apoptosis assay; assay type: cell-based, human; conditions: MCF-7, IC50 of 4b, 24 h
[7] = tested on: BAX/Bcl-2 ratio; test: BAX/Bcl-2 ratio in MCF-7 cells; assay type: cell-based, human; conditions: MCF-7, IC50 of 4b
In short: as §1

[8] = tested on: MCF-7 cells; test: Cell cycle distribution; assay type: cell-based, human; conditions: MCF-7, 2.3 μM 4b, 24 h, mean ± SEM
In short: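 MCF-7 cells treated with 2.3 μM test compound for 24 h, harvested and stained with propidium iodide. DNA content was analysed for distribution across G1, S and G2/M phases, with an untreated control alongside. Values are mean ± SEM of three independent experiments.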

Sequence of VEGFR-2 (P35968 20-1356): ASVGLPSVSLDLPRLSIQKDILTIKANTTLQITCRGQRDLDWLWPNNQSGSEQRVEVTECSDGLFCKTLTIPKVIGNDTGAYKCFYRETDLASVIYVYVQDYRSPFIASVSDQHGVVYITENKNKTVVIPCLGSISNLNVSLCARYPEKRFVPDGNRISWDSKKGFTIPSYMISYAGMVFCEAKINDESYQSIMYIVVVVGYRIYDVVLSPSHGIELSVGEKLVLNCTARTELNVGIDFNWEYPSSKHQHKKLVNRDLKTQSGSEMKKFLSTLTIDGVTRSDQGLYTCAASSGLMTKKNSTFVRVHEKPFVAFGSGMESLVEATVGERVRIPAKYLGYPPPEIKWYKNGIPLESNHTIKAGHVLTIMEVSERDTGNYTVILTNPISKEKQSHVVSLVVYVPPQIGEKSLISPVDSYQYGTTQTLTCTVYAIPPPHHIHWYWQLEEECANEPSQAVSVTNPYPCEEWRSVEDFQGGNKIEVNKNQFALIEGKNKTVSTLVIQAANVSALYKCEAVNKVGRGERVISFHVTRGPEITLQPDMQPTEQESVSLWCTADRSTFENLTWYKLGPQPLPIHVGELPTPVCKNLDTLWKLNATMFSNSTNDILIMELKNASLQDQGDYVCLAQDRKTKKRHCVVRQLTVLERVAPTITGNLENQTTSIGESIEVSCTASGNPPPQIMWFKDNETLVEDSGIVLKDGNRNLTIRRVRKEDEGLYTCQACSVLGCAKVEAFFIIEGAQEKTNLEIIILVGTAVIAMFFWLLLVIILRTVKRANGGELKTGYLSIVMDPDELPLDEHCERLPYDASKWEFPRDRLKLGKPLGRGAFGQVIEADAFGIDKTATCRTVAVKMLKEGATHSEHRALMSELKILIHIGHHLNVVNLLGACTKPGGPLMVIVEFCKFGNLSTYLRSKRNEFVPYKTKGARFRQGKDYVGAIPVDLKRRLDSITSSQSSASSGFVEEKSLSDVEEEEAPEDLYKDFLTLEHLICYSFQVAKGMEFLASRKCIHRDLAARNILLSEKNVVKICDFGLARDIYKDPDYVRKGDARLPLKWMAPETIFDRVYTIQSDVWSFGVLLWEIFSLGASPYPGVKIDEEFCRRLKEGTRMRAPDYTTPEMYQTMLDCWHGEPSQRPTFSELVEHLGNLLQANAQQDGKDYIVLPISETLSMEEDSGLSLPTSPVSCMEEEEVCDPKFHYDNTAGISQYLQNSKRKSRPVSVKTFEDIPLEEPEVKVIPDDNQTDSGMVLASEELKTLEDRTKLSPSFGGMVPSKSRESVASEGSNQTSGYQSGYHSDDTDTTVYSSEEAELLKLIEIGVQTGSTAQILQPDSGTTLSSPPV

| Structure (SMILES) | IC50 [1] [nM] | IC50 [2] [nM] | Selectivity index: folds toxic in HepG2 than in VERO cells [2] [folds] | IC50 [3] [nM] | Selectivity index: folds more toxic regarding MCF-7 than VERO cells [3] [folds] | selectivity class against MCF-7 [3] | other results |
| --- | --- | --- | --- | --- | --- | --- | --- |
| Clc1ccc(-c2nnc(Nc3ccc(C4=NNC(c5ccccc5)C4)cc3)c3ccccc23)cc1 (stereo not drawn) [Compound 3a, 4-(4-Chlorophenyl)-N-(4-(5-phenyl-4,5-dihydro-1H-pyrazol-3-yl)phenyl)phthalazin-1-amine] | 1250 ± 50 | 1270 ± 30 | 3.74 | 1160 ± 10 | 4.09 | moderate selectivity | selectivity class against HepG2 [2]: moderate selectivity |
| Clc1ccc(-c2nnc(Nc3ccc(C4=NNC(c5ccc(Cl)cc5)C4)cc3)c3ccccc23)cc1 (stereo not drawn) [Compound 3b, 4-(4-Chlorophenyl)-N-(4-(5-(4-chlorophenyl)-4,5-dihydro-1H-pyrazol-3-yl)phenyl)phthalazin-1-amine] | 800 ± 50 | – | 5.31 | 830 ± 20 | 5.12 | – | – |
| Oc1ccccc1C1CC(c2ccc(Nc3nnc(-c4ccc(Cl)cc4)c4ccccc34)cc2)=NN1 (stereo not drawn) [Compound 3c, 2-(3-[4-{(4-[4-Chlorophenyl]phthalazin-1-yl)amino}phenyl]-4,5-dihydro-1H-pyrazol-5-yl)phenol] | 840 ± 50 | 1250 ± 20 | 3.29 | 880 ± 30 | 4.67 | moderate selectivity | selectivity class against HepG2 [2]: moderate selectivity |
| Oc1ccc(C2CC(c3ccc(Nc4nnc(-c5ccc(Cl)cc5)c5ccccc45)cc3)=NN2)cc1 (stereo not drawn) [Compound 3d, 4-(3-[4-{(4-[4-Chlorophenyl]phthalazin-1-yl)amino}phenyl]-4,5-dihydro-1H-pyrazol-5-yl)phenol] | 700 ± 50 | 150 | 29.00 | 740 ± 10 | 5.88 | – | – |
| COc1ccc(C2CC(c3ccc(Nc4nnc(-c5ccc(Cl)cc5)c5ccccc45)cc3)=NN2)cc1 (stereo not drawn) [Compound 3e, 4-(4-Chlorophenyl)-N-(4-[5-{4-methoxyphenyl}-4,5-dihydro-1H-pyrazol-3-yl]phenyl)phthalazin-1-amine] | 120 ± 20 | – | 16.95 | 80 ± 10 | 40.25 | – | – |
| O=c1nc(-c2ccc(Nc3nnc(-c4ccc(Cl)cc4)c4ccccc34)cc2)cc(-c2ccccc2)[nH]1 [Compound 4a, 4-(4-[{4-(4-Chlorophenyl)phthalazin-1-yl}amino]phenyl)-6-phenylpyrimidin-2(1H)-one] | 150 ± 30 | 290 ± 10 | 13.79 | – | 25.00 | – | – |
| O=c1nc(-c2ccc(Nc3nnc(-c4ccc(Cl)cc4)c4ccccc34)cc2)cc(-c2ccc(Cl)cc2)[nH]1 [Compound 4b, 6-(4-Chlorophenyl)-4-(4-[{4-(4-chlorophenyl)phthalazin-1-yl}amino]phenyl)pyrimidin-2(1H)-one] | 90 ± 20 | 60 ± 10 | 50.00 | 60 ± 10 | 50.00 | – | boost of Bax level vs control [4]: approximately 3 folds; Gene expression fold change BAX ([4]; 24 h, mean ± SEM): 3.3282 ± 0.67; Gene expression fold change Bcl-2 [5]: 0.374 ± 0.02; early apoptosis, folds over the control [6]: more than 25 folds; % Apoptosis Early ([6]; mean ± SEM): 15.06% and 15.06 ± 0.91%; % Apoptosis Late ([6]; mean ± SEM): 6.72 ± 0.31%; % Necrosis ([6]; mean ± SEM): 4.66% and 4.66 ± 0.19%; boost of Bax/Bcl2 ratio compared to the control [7]: approximately 8 folds; Gene expression fold change BAX/Bcl-2 ratio ([7]; 24 h, mean ± SEM): 8.25 ± 0.71; DNA content % G1 [8]: 53.96 ± 2.15%; DNA content % S [8]: 39.12 ± 1.92% |
| S=c1nc(-c2ccc(Nc3nnc(-c4ccc(Cl)cc4)c4ccccc34)cc2)cc(-c2ccccc2)[nH]1 [Compound 5a, 4-(4-[{4-(4-Chlorophenyl)phthalazin-1-yl}amino]phenyl)-6-phenylpyrimidin-2(1H)-thione] | 750 ± 50 | 800 ± 20 | 5.15 | 860 ± 10 | 4.79 | moderate selectivity | – |
| S=c1nc(-c2ccc(Nc3nnc(-c4ccc(Cl)cc4)c4ccccc34)cc2)cc(-c2ccc(Cl)cc2)[nH]1 [Compound 5b, 6-(4-Chlorophenyl)-4-(4-[{4-(4-chlorophenyl)phthalazin-1-yl}amino]phenyl)pyrimidin-2(1H)-thione] | 130 ± 30 | 150 ± 10 | 21.00 | 110 ± 10 | 28.64 | – | – |
| CNC(=O)c1cc(Oc2ccc(NC(=O)Nc3ccc(Cl)c(C(F)(F)F)c3)cc2)ccn1 [Sorafenib, sorafenib, reference compound] | – | 30 ± 10 | – | 50 ± 10 | – | – | – |
